Screens deposited in PubChem by Columbia University Molecular Screening Center.
Insulin prom act: TRM-6 insulin promoter activation; 130,000 compounds, 0.81% hits; TRM-6 cells (human fetal islet line), insulin promoter eGFP reporter, imaging; plate-scaled: unstimulated 0, stimulated control 100; activation, % at 2 µM;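 active = activation at 2 µM above a set limit, confirmed on inspection of the cell images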;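 note: share of cells whose green reporter signal exceeds an intensity cutoff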
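System – TRM-6 insulin promoter–eGFP reporter cells · Probe or stimulus – 0.75 µM tamoxifen as reporter inducer · Dosing – single-point 2 µM compound dose · Incubation – tamoxifen pre-incubation 15 h overnight, then compound exposure 48 h at 37 °C · Measured by – fixed-cell fluorescence microscopy, eGFP plus Hoechst · Evaluation – percent GFP-positive cells normalized to per-plate controls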
Active calls of the source: *; [ ] = remark or other dose. Shown is part of a subset that was picked to be rich in hits.

SMILES	Insulin prom act
CCN(CC)CCn1c(=N)n(CC(O)c2ccco2)c2ccccc21 (stereo unspecified)	507.7*
O=C(COC(=O)c1ccccn1)NC1CCCCC1	-2.9
COc1cccc(-c2cc(C(=O)NCC3CCCO3)c3ccccc3n2)c1 (stereo unspecified)	0.0
O=C(Nc1cccc2ccccc12)c1cn(-c2ccccc2)nc1-c1cccs1	8.1
CCN(CC)c1ccc2c(c1)oc(=O)c1c(Cl)cc(=O)oc12	219.0
O=S(=O)(c1ccc(F)c(F)c1F)N1CCN(C(=S)Nc2ccccc2)CC1	323.5*
Cc1csc(NC(=O)C(NS(=O)(=O)c2ccc(Br)s2)c2ccccc2)n1 (stereo unspecified)	0.0
COC(=O)c1c(-c2cccc3ccccc23)csc1NC(=O)Cc1ccc(OC)c(OC)c1	-1.7
Cc1ccc2nc(COc3ccc(Cl)cc3)cc(=O)n2c1	-5.9
Cc1cc(=O)oc2cc(OCC(=O)c3ccc4c(c3)NC(=O)CO4)ccc12	0.0
C=CCn1c(SCN2C(=O)c3ccccc3C2=O)nc2ccc(Cl)cc2c1=O	-6.7
Cc1ccccc1CN1CCc2c(OCC(=O)N3CCCc4ccccc43)cccc2C1=O	128.0*
CC(C)c1cc(NCC2CCCO2)n2c(nc3ccccc32)c1C#N (stereo unspecified)	78.6*
CCCn1nc2cc(C(=O)NCCc3cccs3)ccc2c1OCC	9.1
CCCn1nnc(NC(=S)NC(=O)CC)n1	5.7
O=c1c2ccccc2nc2c3ccccc3c(NCCN3CCOCC3)nn12	8.6
Cc1ccc(NC(=O)CN(C)C(=O)CSc2nc3ccccc3o2)cc1	2.8
CCc1ccc(NC(=O)C(C)OC(=O)CCC(=O)c2cccs2)cc1 (stereo unspecified)	-2.7
O=C(COc1ccc(F)cc1)Nc1ccc(-n2cnnn2)cc1	-2.6
CC(=O)Nc1nc(CCN2C(=O)c3ccccc3C2=O)cs1	8.3
COc1cccc(/C=C/C(=O)c2ccc[nH]2)c1	-6.8
CCN1CCCC1CNCc1ccccc1OCc1ccc(F)cc1 (stereo unspecified)	97.2*
N#CC(Sc1ccccn1)c1ccc(Cl)cc1 (stereo unspecified)	-5.9
CC(c1ccc(F)cc1)n1c(Cn2ncc3ccccc3c2=O)n[nH]c1=S (stereo unspecified)	-3.7
CNC(=O)COC(=O)c1cc(-c2ccccc2)nn1-c1ccccc1	0.0
SMILES	Insulin prom act
CCCc1nccn1S(=O)(=O)c1cc(OC)ccc1OC	-75.0
COc1cccc(-c2noc(-c3ccc(Br)o3)n2)c1	-6.7
COc1ccc(CCn2c(C)nc3c(c(=O)c4ccccc4n3C)c2=O)cc1	-3.2
O=C(C1CCCO1)N1CCN(S(=O)(=O)c2cccc3nsnc23)CC1 (stereo unspecified)	-3.8
C=CCNC(=O)CC1C(=O)NCCN1Cc1c(F)cccc1Cl (stereo unspecified)	4.3
C=CCn1c(C)cc(C(=O)COC(=O)c2ccc3c(c2)NC(=O)CS3)c1C	3.7
COc1ccc(NC(=O)c2cc3c(s2)CCC(C)C3)cc1S(=O)(=O)N1CCOCC1 (stereo unspecified)	-9.1
O=C(OCn1ncc(Cl)c(Cl)c1=O)c1ccc(F)cc1	242.9*
O=C(COC(=O)c1cccnc1Cl)c1ccccc1	8.3
Cc1nn(CC(=O)Nc2ccc(Cl)c(S(=O)(=O)N(C)C)c2)c(C)c1[N+](=O)[O-]	7.9
C(=C1/CCCC2=C1Nc1ncnn1C2c1ccccc1)/c1ccccc1 (stereo unspecified)	-73.0
O=C(NCc1ccccn1)C1CCN(S(=O)(=O)c2ccccc2)CC1	0.0
COc1ccccc1/C=C/C(=O)N1CCCC1	2.9
O=C(CCn1cnc2ccccc2c1=O)Nc1cccc(Cl)c1	9.1
Cn1c(=O)oc2cc(S(=O)(=O)NCCC(=O)N3CCc4ccccc4C3)ccc21	8.1
Cc1ccccc1N1CCN(C(=O)CN2C(=O)c3ccccc3C2=O)CC1	0.0
C=CCN1C(=O)/C(=C\C=C2\N(C)c3ccccc3C2(C)C)SC1=S	614.3*[fluoresces]
Clc1cccc(/C=N/Nc2nnc(Cl)c3ccccc23)c1	9.3
Cc1nn(C)c(C)c1CNC(=O)c1cc2n(n1)C(C(F)(F)F)CC(c1cccs1)N2 (stereo unspecified)	278.9
Cc1[nH]nc2c1C(c1cc(Br)cs1)C(C#N)=C(N)O2 (stereo unspecified)	0.0
CN(C)S(=O)(=O)c1cccc(NC(=S)NC(=O)C2CCCCC2)c1	-7.7
CC1=C(C(=O)OCC2CCCO2)C(c2coc3ccccc3c2=O)C2=C(CCCC2=O)N1 (stereo unspecified)	-7.0
O=C(c1ccc2c(c1)OCCO2)N1CCN(c2ccc([N+](=O)[O-])cc2)CC1	7.1
CCn1c(SCC(=O)c2[nH]c(C)c(C(C)=O)c2C)nnc1-c1ccccc1	0.0
CCN1c2ccccc2NC2C1C(C(C)=O)C(=O)N2c1ccc(Cl)cc1 (stereo unspecified)	133.3*
SMILES	Insulin prom act
COc1cccc(/C(O)=C2/C(=O)C(=O)N(CCN3CCOCC3)C2c2cccnc2)c1 (stereo unspecified)	530.8*
Cn1c(=O)[nH]c(=O)c2c1nc(CN1CCN(c3ccc(F)cc3)CC1)n2CCc1ccccc1	328.6
CC1=C(OC(=O)C(C)(C)C)C(C)(C)C(c2ccccc2)OC1=O (stereo unspecified)	5.3
O=C(NCCc1nnc2ccc(NCc3ccc(Cl)cc3)nn12)c1ccccc1	5.6
Cc1cc(C)c2cc(CN(Cc3cccnc3)C(=O)c3ccc(F)cc3)c(Cl)nc2c1	130.0*
CCN(CC)C(=O)C(=O)c1cn(CC(=O)N2CCc3ccccc3C2)c2ccccc12	145.5
CCOC(=O)N1CCN(C2OC(=O)c3ccccc32)CC1 (stereo unspecified)	458.8*
Cc1nn2c(-c3cccc(NC(=O)c4ccco4)c3)nnc2c2ccccc12	262.8
COC(=O)c1sc2cc([N+](=O)[O-])cc(SCC(C)C)c2c1N	589.7*
CC1CC(NS(=O)(=O)c2cccs2)CC(C)(C)C1 (stereo unspecified)	121.4
COCC(C)NC(=O)NC(=O)c1ccc(Cl)cc1 (stereo unspecified)	77.4*
C=C(C)CN1CCN(c2ccc(N3C(=O)CCCC3=O)cc2[N+](=O)[O-])CC1	7.7
O=C(c1ccco1)N1CCN(C(c2ccccn2)c2nnnn2C2CCCC2)CC1 (stereo unspecified)	195.2
Cc1ccc(CC(=O)Nc2ccccc2N2CCOCC2)cc1C	3.1
Cc1cc(NC(=O)c2ccc(Cl)cc2)no1	200.0
COc1ccc(-c2sc(NC(C)=O)nc2-c2ccccc2)cc1	-7.9
COCc1ccc(CN2CCc3c([nH]c4ccccc34)C2C(C)(C)C)o1 (stereo unspecified)	231.3*
O=C(COC(=O)c1c(Cl)ccc(Cl)c1Cl)NC(=O)NCc1ccccc1	5.3
CCc1nnc(NC(=O)CN2C(=O)/C(=C/c3cc(OC)c(OC)c(OC)c3)SC2=S)s1	9.1
CCCCNC(=O)CCN1N=C(c2ccccc2)CCC1=O	136.4
COc1ccc(NC(=O)c2sc3nc(Cc4ccccc4)cc(C(F)(F)F)c3c2N)cc1OC	4.6
